According to paper PMC11162967 (International Journal of Nanomedicine, 2024):
Values after ≈ are worked out from the molar mass of the structure shown.

Legend:
[1] = test system: Caco-2 cells; assay: Cellular uptake in Caco-2 cell monolayer; type: in vitro ADME; details: Caco-2, 30 μM luteolin, 37°C, 4 h
[2] = test system: HUA model mice; assay: Anti-hyperuricemia study in HUA mice model; type: in vivo, ICR mice; details: oral 30 mg/kg luteolin for 2 weeks, compared with HUA group
Summary of the method: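 Male ICR mice, n=8 per group. Hyperuricemia induced by daily intraperitoneal potassium oxonate 300 mg/kg plus hypoxanthine 300 mg/kg in normal saline for seven consecutive days. Test compound given by gavage in normal saline at 30 mg/kg luteolin-equivalent for 2 weeks, including 1-week pretreatment. Vehicle and febuxostat 10 mg/kg (oral, one week) controls. Serum uric acid measured by commercial kit at end; one-way ANOVA.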

[3] = test system: Caco-2 cells; assay: Cytotoxicity study on Caco-2 cells; type: cell-based; details: under the experimental conditions (Figure S4)
[4] = test system: Caco-2 cells; assay: Cellular uptake mechanisms with endocytosis inhibitors; type: in vitro ADME
Summary of the method: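 Caco-2 cells seeded at 2.5×10^4 per well, cultured 14 days. Then rinsed and given test compound at 30 μM luteolin, 4 h at 37°C. Washed, lysed by ultrasonication, luteolin by HPLC normalised to BCA protein. Compared with uninhibited control.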

[5] = In vitro dissolution; type: physicochemical; details: 37°C
[6] = Saturated solubility; type: physicochemical; details: ultrapure water
Summary of the method: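 Excess test material added to 5 mL ultrapure water, shaken 24 h at 37°C. Undissolved drug removed by centrifugation (12,000 rpm, 30 min) and 0.22 μm filtration. Filtrate concentration measured by HPLC. n=3, mean ± SD.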

effect of chlorpromazine, indomethacin, or colchicine on cellular uptake ([4]; Caco-2 pretreated with inhibitor 1 h): no significant change
effect of sodium azide on cellular uptake ([4]; Caco-2 pretreated with sodium azide 650 μg/mL 1 h): significantly reduced
drug dissolved (cumulative dissolution) ([5]; SGF pH 1.2 with 0.5% Tween 80, within 3 min): 25.78%
drug dissolved (cumulative dissolution) ([5]; SIF pH 6.8 with 0.5% Tween 80, within 3 min): 48.47%
solubility at 24 h [6]: 0.94 ± 0.07 µg/mL (≈ 3.28 µM)
Structure (SMILES): O=c1cc(-c2ccc(O)c(O)c2)oc2cc(O)cc(O)c12 [LUT, Luteolin]
cellular uptake [1]: 25.89 ± 4.94 μg luteolin/mg cellular protein
serum UA level reduction [2]: 51.67%
viability of Caco-2 cells [3]: did not affect the viability
